SMILES strings stand for the structures. Converted amounts (≈) assume the structure as drawn. The source made the active and inactive calls. The calls are words filed in the database; no cut-off is given here.

The first test addresses T1, Cell division protein FtsZ (Staphylococcus aureus) (UniProt P0A031).
T1 sequence (whole entry): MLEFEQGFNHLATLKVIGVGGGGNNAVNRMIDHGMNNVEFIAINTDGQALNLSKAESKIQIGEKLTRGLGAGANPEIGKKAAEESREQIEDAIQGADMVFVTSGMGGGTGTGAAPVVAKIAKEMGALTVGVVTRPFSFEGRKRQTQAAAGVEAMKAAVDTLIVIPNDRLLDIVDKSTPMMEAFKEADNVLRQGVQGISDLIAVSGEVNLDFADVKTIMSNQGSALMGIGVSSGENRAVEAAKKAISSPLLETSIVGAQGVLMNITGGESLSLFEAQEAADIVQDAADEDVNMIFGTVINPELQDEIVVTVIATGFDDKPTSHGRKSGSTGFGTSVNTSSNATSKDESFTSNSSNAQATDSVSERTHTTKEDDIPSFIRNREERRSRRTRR
Put plainly: Inhibition of FtsZ in Staphylococcus aureus ATCC 25923 assessed as decrease in cell division by measuring lowest compound concentration at which bacterial ballooning is observed after 5 hrs by phase-contrast light microscopy.
Conditions: not given
In outline: (§1)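 Cell division inhibition scored by cell morphology under phase-contrast light microscopy. B. subtilis ATCC9372, E. coli ATCC25922 and S. aureus ATCC25923 were exposed to compound. The lowest concentration giving filamentation (B. subtilis, E. coli) or ballooning (S. aureus) was recorded as the cell division inhibitory concentration.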
`NC(=O)c1c(F)ccc(OCCCCCBr)c1F`: the INH is 4 µg/mL.

For `NC(=O)c1c(F)ccc(OCc2nc3ccccc3[nH]2)c1F`, the INH was 512 µg/mL.

For `NC(=O)c1c(F)ccc(OCCCCCCBr)c1F`, the INH was determined as 1 µg/mL.

`NC(=O)c1c(F)ccc(OC2CCCC2)c1F`: the INH came out at 256 µg/mL.

Another test has as its system Bacillus subtilis. As to the kind of experiment: Inhibition of FtsZ in Bacillus subtilis ATCC 9372 assessed as decrease in cell division by measuring lowest compound concentration at which bacterial filamentation is observed after 5 hrs by phase-contrast light microscopy.
Conditions: not given
The essentials:
as §1
As to `NC(=O)c1c(F)ccc(OCCCCCBr)c1F`, the INH came to 2 µg/mL.

As to `NC(=O)c1c(F)ccc(OCCCCCCBr)c1F`, the INH came out at 0.5 µg/mL.

With `NC(=O)c1c(F)ccc(OC2CCCC2)c1F`, the INH was 256 µg/mL.

The next test has as its system Pseudomonas aeruginosa. Put plainly: Antibacterial activity against Pseudomonas aeruginosa ATCC 27853 after 24 hrs by broth microdilution method. In kind it is functional. To be noted: ATCC 27853, 24 h. The essentials: (§2)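 MIC by standard broth microdilution per NCCLS guidance. Strain panel: B. subtilis ATCC9372 and S. aureus ATCC25923 as standard susceptible strains, S. aureus ATCC29213 as […], S. pyogenes PS as penicillin-susceptible, S. pneumoniae ATCC49619 as standard susceptible, alongside Gram-negative strains.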
A general note: In broth dilution the organism is exposed to a series of concentrations in liquid medium.
By MIC is commonly meant the lowest concentration that inhibits growth of the organism. A high value points to weaker potency. Molecule `NC(=O)c1c(F)ccc(OCCCCCBr)c1F` returned an MIC of 256 µg/mL (≈ 795 µM).

As for `NC(=O)c1c(F)ccc(OCc2nc3ccccc3[nH]2)c1F`, the MIC was 256 µg/mL (≈ 844 µM).

Turning to `NC(=O)c1c(F)ccc(OCCCCCCBr)c1F`, 128 µg/mL (≈ 381 µM) was the least that counted as inhibitory (MIC).

Take `NC(=O)c1c(F)ccc(OC2CCCC2)c1F`: inhibition of growth (MIC) required 128 µg/mL (≈ 531 µM).

In a further test the test system is Bacillus subtilis. As to the kind of experiment: Antibacterial activity against Bacillus subtilis ATCC 9372 after 24 hrs by broth microdilution method. It counts as functional. To be noted: ATCC 9372, 24 h. In outline: as §2
Regarding `NC(=O)c1c(F)ccc(OCCCCCBr)c1F`, the MIC is 16 µg/mL (≈ 49.7 µM).

`NC(=O)c1c(F)ccc(OCc2nc3ccccc3[nH]2)c1F` yielded an MIC of 1020 µg/mL (≈ 3380 µM).

Take `NC(=O)c1c(F)ccc(OCCCCCCBr)c1F`: the MIC amounted to 1 µg/mL (≈ 2.97 µM).

`NC(=O)c1c(F)ccc(OC2CCCC2)c1F`: 512 µg/mL (≈ 2120 µM) was the least that counted as inhibitory (MIC).

In a further test the test system is Streptococcus pneumoniae. As to the kind of experiment: Antibacterial activity against Streptococcus pneumoniae ATCC 49619 after 24 hrs by broth microdilution method. It counts as functional. To be noted: ATCC 49619, 24 h. The essentials: as §2
For `NC(=O)c1c(F)ccc(OCCCCCBr)c1F`, the MIC came to 128 µg/mL (≈ 397 µM).

In the case of `NC(=O)c1c(F)ccc(OCc2nc3ccccc3[nH]2)c1F`, the lowest concentration to inhibit growth (MIC) was 256 µg/mL (≈ 844 µM). This MIC is about 2-fold higher than that of the molecule before.

For the molecule `NC(=O)c1c(F)ccc(OCCCCCCBr)c1F`, the MIC was above 128 µg/mL.

In the case of `NC(=O)c1c(F)ccc(OC2CCCC2)c1F`, 128 µg/mL (≈ 531 µM) was the least that counted as inhibitory (MIC).

In another test the test system is Escherichia coli ATCC 25922. Put plainly: Inhibition of FtsZ in Escherichia coli ATCC 25922 assessed as decrease in cell division by measuring lowest compound concentration at which bacterial filamentation is observed after 5 hrs by phase-contrast light microscopy.
Conditions: not given
In outline:
as §1
For `NC(=O)c1c(F)ccc(OCCCCCBr)c1F`, the INH is 64 µg/mL.

In the case of `NC(=O)c1c(F)ccc(OCc2nc3ccccc3[nH]2)c1F`, the INH is 128 µg/mL.

Take `NC(=O)c1c(F)ccc(OCCCCCCBr)c1F`: the INH worked out at 64 µg/mL.

As to `NC(=O)c1c(F)ccc(OC2CCCC2)c1F`, the INH worked out at 64 µg/mL.

A further test concerns Staphylococcus aureus. As to the kind of experiment: Antibacterial activity against Staphylococcus aureus ATCC 29213 after 24 hrs by broth microdilution method. It counts as functional. To be noted: ATCC 29213, 24 h. In outline: as §2
For the molecule `NC(=O)c1c(F)ccc(OCCCCCBr)c1F`, the MIC turned out to be 16 µg/mL (≈ 49.7 µM).

The molecule `NC(=O)c1c(F)ccc(OCc2nc3ccccc3[nH]2)c1F` showed an MIC of 512 µg/mL (≈ 1690 µM).

`NC(=O)c1c(F)ccc(OCCCCCCBr)c1F` returned a minimum inhibitory concentration (MIC) of 2 µg/mL (≈ 5.95 µM).

In turn, `NC(=O)c1c(F)ccc(OC2CCCC2)c1F` yielded an MIC of 256 µg/mL (≈ 1060 µM).

For a further test, the system named is Bacillus subtilis. Put plainly: Inhibition of FtsZ in Bacillus subtilis ATCC 9372 assessed as decrease in cell division by measuring cell morphology at 2048 to 4096 ug/ml after 5 hrs by phase-contrast light microscopy.
Conditions: not given
Regarding `NC(=O)c1c(F)ccc(OCc2nc3ccccc3[nH]2)c1F`, the inhibition result is “inactive”.

Another test relates to Streptococcus pyogenes. As to the kind of experiment: Antibacterial activity against penicillin-susceptible Streptococcus pyogenes after 24 hrs by broth microdilution method. It counts as functional.
Conditions: not given
In outline:
as §2
`NC(=O)c1c(F)ccc(OCCCCCBr)c1F` registered an MIC of 128 µg/mL (≈ 397 µM).

Turning to `NC(=O)c1c(F)ccc(OCc2nc3ccccc3[nH]2)c1F`, the MIC is 1020 µg/mL (≈ 3380 µM).

Molecule `NC(=O)c1c(F)ccc(OCCCCCCBr)c1F` gave an MIC of 64 µg/mL (≈ 190 µM).

Turning to `NC(=O)c1c(F)ccc(OC2CCCC2)c1F`, the minimal inhibitory concentration (MIC) was above 128 µg/mL.

The subject of a further test is Escherichia coli. As to the kind of experiment: Antibacterial activity against Escherichia coli ATCC 25922 after 24 hrs by broth microdilution method. It counts as functional. To be noted: ATCC 25922, 24 h. The essentials: as §2
`NC(=O)c1c(F)ccc(OCCCCCBr)c1F`: the lowest concentration to inhibit growth (MIC) was 256 µg/mL (≈ 795 µM).

`NC(=O)c1c(F)ccc(OCc2nc3ccccc3[nH]2)c1F` came in with an MIC of 256 µg/mL (≈ 844 µM).

In the case of `NC(=O)c1c(F)ccc(OCCCCCCBr)c1F`, inhibition of growth (MIC) required 128 µg/mL (≈ 381 µM).

As to `NC(=O)c1c(F)ccc(OC2CCCC2)c1F`, the lowest concentration to inhibit growth (MIC) was 128 µg/mL (≈ 531 µM).

Another test has as its system Staphylococcus aureus. As to the kind of experiment: Antibacterial activity against penicillin-resistant Staphylococcus aureus clinical isolate after 24 hrs by broth microdilution method. It counts as functional.
Conditions: not given
For `NC(=O)c1c(F)ccc(OCCCCCBr)c1F`, inhibition of growth (MIC) required 16 µg/mL (≈ 49.7 µM).

Consider `NC(=O)c1c(F)ccc(OCc2nc3ccccc3[nH]2)c1F`, for which inhibition of growth (MIC) required 1020 µg/mL (≈ 3380 µM).

For `NC(=O)c1c(F)ccc(OCCCCCCBr)c1F`, the MIC amounted to 2 µg/mL (≈ 5.95 µM).

Take `NC(=O)c1c(F)ccc(OC2CCCC2)c1F`: the MIC amounted to 512 µg/mL (≈ 2120 µM).

The subject of the next test is Staphylococcus aureus. As to the kind of experiment: Antibacterial activity against Staphylococcus aureus ATCC 25923 after 24 hrs by broth microdilution method. It counts as functional. To be noted: ATCC 25923, 24 h. The essentials: as §2
Turning to `NC(=O)c1c(F)ccc(OCCCCCBr)c1F`, inhibition of growth (MIC) required 8 µg/mL (≈ 24.8 µM).

In turn, `NC(=O)c1c(F)ccc(OCc2nc3ccccc3[nH]2)c1F` gave an MIC of 1020 µg/mL (≈ 3380 µM).

In the case of `NC(=O)c1c(F)ccc(OCCCCCCBr)c1F`, the MIC was determined as 1 µg/mL (≈ 2.97 µM).

With `NC(=O)c1c(F)ccc(OC2CCCC2)c1F`, the MIC turned out to be 256 µg/mL (≈ 1060 µM).

These data come from ChEMBL document CHEMBL4002610, “Design, synthesis and biological activity evaluation of novel 2,6-difluorobenzamide derivatives through FtsZ inhibition” (2017).
